Published values pooled from the literature.
Protocols differ between the studies behind these lines.
SLC18A2: Synaptic vesicular amine transporter (SLC18A2, Homo sapiens, UniProt Q05940)
gag-pol reverse transcriptase: Gag-Pol polyprotein, reverse transcriptase (gag-pol, Human immunodeficiency virus 1, UniProt P03366)
CYP2C19: Cytochrome P450 2C19 (CYP2C19, Homo sapiens, UniProt P33261)
LATS1: Serine/threonine-protein kinase LATS1 (LATS1, Homo sapiens, UniProt O95835)
CA2: Carbonic anhydrase 2 (CA2, Homo sapiens, UniProt P00918)
CA1: Carbonic anhydrase 1 (CA1, Homo sapiens, UniProt P00915)

Compound | target | test | system | setting | IC50
O=C(O[C@H]1CN2CCC1CC2)N1CCc2ccccc2[C@@H]1c1ccccc1 | SLC18A2 | transporter uptake, inhibitor |  |  | 5.7 µM
C=CCNc1c2c([nH]c(=O)c1C(=O)OCC)CCC2 | gag-pol reverse transcriptase | enzyme activity, inhibitor |  |  | > 100 µM
C=C(C)[C@@H]1CC[C@]2(C(=O)O)CC[C@]3(C)[C@H](CC[C@@H]4[C@@]5(C)CC[C@H](O)C(C)(C)[C@@H]5CC[C@]43C)[C@@H]12 | UDP-glucuronosyltransferase 1A4 (UGT1A4, Homo sapiens, UniProt P22310) | enzyme activity, inhibitor | human, liver microsomes |  | 4.21 µM
C=CCn1c(=O)c2cnc(Nc3ccc(N4CCN(C)CC4)cc3)nc2n1-c1ccc2c(n1)[C@@](O)(CC)CC2 | CYP2C19 | enzyme activity, inhibitor |  |  | 10 µM
Cc1cc(-c2ccnc3[nH]cc(F)c23)ccc1[C@@]1(O)[C@H](C)CNC[C@@H]1C | LATS1 | target engagement in cells, BRET |  |  | 0.078 µM
CCOCCn1c(C2CCN(CCc3ccc(C(C)(C)C(=O)O)cc3)CC2)nc2ccccc21 | CA2 | enzyme activity, inhibitor, absorbance |  | pH 7.4 | 13.4 µM
CN(C)C(=O)c1cc2cnc(Nc3ccc(-c4ccc5c(=O)cc(N6CCOCC6)oc5c4)cc3)nc2n1C1CCCC1 | CYP2C19 | enzyme activity, inhibitor, fluorescence |  | pH 8 | 0.023 µM
Clc1ccc2c(c1)C(N1CCNCC1)=Nc1ccccc1O2 | SLC18A2 | transporter uptake, inhibitor |  |  | 8.5 µM
CC(C)(C)NC(=O)C1CCN(Cc2cccc(NC(=O)c3ccc(F)cc3)c2)CC1 | Atypical chemokine receptor 3 (ACKR3, Homo sapiens, UniProt P25106) | ligand displacement, BRET |  |  | 0.0631 µM
Cc1ccccc1N1CCN(CCc2nnc3n2CCCC3)CC1 | SLC18A2 | transporter uptake, inhibitor |  |  | 0.566 µM
C[C@H]1c2cccc(O)c2C(=O)C2=C(O)[C@]3(O)C(=O)C(C(N)=O)=C(O)[C@@H](N(C)C)[C@@H]3[C@@H](O)[C@@H]21 | CA1 | enzyme activity, inhibitor, absorbance |  | pH 7.4 | 12.6 µM
CCCCNc1c2c([nH]c(=O)c1C(=O)OCC)CCC2 | gag-pol reverse transcriptase | enzyme activity, inhibitor |  |  | > 100 µM
CCOc1ccccc1OCCN[C@H](C)Cc1ccc(OC)c(S(N)(=O)=O)c1 | SLC18A2 | transporter uptake, inhibitor |  |  | 1.86 µM
CCOC(=O)c1c(NCCC2CC2)c2c([nH]c1=O)CCC2 | gag-pol reverse transcriptase | enzyme activity, inhibitor |  |  | > 100 µM
CN(C)CCCN1c2ccccc2Sc2ccc(Cl)cc21 | SLC18A2 | transporter uptake, inhibitor |  |  | 3.4 µM
CC1CNCCC1(O)c1ccc(-c2ccnc3[nH]cc(F)c23)cc1 (stereo not shown) | LATS1 | enzyme activity, inhibitor, radiometric |  |  | 0.0098 µM
O=C1CC2(CCCC2)CC(=O)N1CCCCN1CCN(c2ncccn2)CC1 | SLC18A2 | transporter uptake, inhibitor |  |  | 2.19 µM
CC(=O)N1C[C@@H](C)[C@](O)(c2c(C)cc(-c3ccnc4[nH]cc(F)c34)cc2F)[C@@H](C)C1 | LATS1 | enzyme activity, inhibitor, radiometric |  |  | 0.0067 µM
COc1ccnc(C[S+]([O-])c2nc3ccc(OC(F)F)cc3[nH]2)c1OC (stereo not shown) | CA1 | enzyme activity, inhibitor, absorbance |  | pH 7.4 | 10.6 µM
NC(=O)c1nnn(Cc2cc(Cl)c(C(=O)c3ccc(Cl)cc3)c(Cl)c2)c1N | Alpha-2A adrenergic receptor (ADRA2A, Homo sapiens, UniProt P08913) | cAMP, antagonist |  |  | 0.612 µM
Nc1ccc(S(=O)(=O)c2ccc(N)cc2)cc1 | CA2 | enzyme activity, inhibitor, absorbance |  | pH 7.4 | 15 µM
C[C@@H]1CNC[C@H](C)[C@@]1(O)c1ccc(-c2ccnc3[nH]cc(F)c23)cc1 | LATS1 | enzyme activity, inhibitor, radiometric |  |  | 0.011 µM
